Test results from ChEMBL document CHEMBL3352738, “A new phenylpropanoid and an alkylglycoside from Piper retrofractum leaves with their antioxidant and α-glucosidase inhibitory activity” (Bioorg Med Chem Lett, 2014).

Legend:
[1] = Antioxidant activity assessed as […] reduction power at 1 uM after 1 hr by cupric ion reducing antioxidant capacity assay; format: physicochemical
[2] = Antioxidant activity assessed as trolox equivalent of AAPH radical scavenging activity at 10 uM after 2 mins by ORAC-RCoo assay; format: physicochemical
Outline: (§1)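 Peroxyl radical scavenging was measured by the oxygen radical absorbance capacity (ORAC) assay, with Trolox as the positive control. Values are reported as Trolox equivalents (TE).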

[3] = Inhibition of alpha-glucosidase (unknown origin) using 3 mM p-NPG solution at 50 uM relative to control; details: Rattus norvegicus
[4] = Antioxidant activity assessed as […] reduction power at 10 uM after 1 hr by cupric ion reducing antioxidant capacity assay; format: physicochemical
[5] = Metal chelating activity of the compound assessed as Cu2+ chelating activity at 10 uM by fluorescence assay relative to control; format: physicochemical
[6] = Antioxidant activity assessed as trolox equivalent of AAPH radical scavenging activity at 1 uM after 2 mins by ORAC-RCoo assay; format: physicochemical; outline: as §1

| SMILES | Activity [1] [µM] | Activity [2] [µM] | inhibition [3] [%] | Activity [4] [µM] | Activity [5] [%] | Activity [6] [µM] |
| --- | --- | --- | --- | --- | --- | --- |
| OC[C@@]1(O)CO[C@@H](OC[C@H]2O[C@@H](OCc3ccccc3)[C@H](O)[C@@H](O)[C@@H]2O)[C@@H]1O | 0.46 | 1.61 | 7.93 | 0.84 | 19.3 | 0.15 |
| CC(C)O[C@@H]1O[C@H](CO)[C@@H](O)[C@H](O)[C@H]1O | 0.29 | 1.79 | 7.31 | 0.54 | 20.97 | 0.22 |
| CC1=CC(=O)CC(C)(C)[C@@]1(O)CC[C@@H](C)O[C@@H]1O[C@H](CO)[C@@H](O)[C@H](O)[C@H]1O | 0.21 | 0.92 | 6.9 | 0.34 | 20.5 | 0.12 |
| CCCCC[C@H](C)O[C@@H]1O[C@H](CO[C@@H]2OC[C@](O)(CO)[C@H]2O)[C@@H](O)[C@H](O)[C@H]1O | 0.34 | 3.07 | 8.62 | 1.13 | 19.63 | 1.04 |
| CCCCC[C@H](C)O[C@@H]1O[C@H](CO[C@@H]2OC[C@@H](O)[C@H](O)[C@H]2O)[C@@H](O)[C@H](O)[C@H]1O | 0.17 | 2.26 | 8.54 | 0.59 | 20.58 | 0.48 |
| CC(C)O[C@@H]1O[C@H](CO[C@@H]2OC[C@@H](O)[C@H](O)[C@H]2O)[C@@H](O)[C@H](O)[C@H]1O | 0.27 | 2.13 | 7.49 | 0.63 | 21.67 | 0.31 |
| OC[C@H]1O[C@@H](OCc2ccccc2)[C@H](O)[C@@H](O)[C@@H]1O | 0.41 | 1.83 | 12 | 0.69 | 22.39 | 0.18 |
| CCCCO[C@@H]1O[C@H](CO)[C@@H](O)[C@H](O)[C@H]1O | 0.18 | 3.64 |  | 1.68 | 18.04 | 0.62 |

Further lines, results first:

| Activity [1] [µM] | Activity [2] [µM] | inhibition [3] [%] | Activity [4] [µM] | Activity [5] [%] | Activity [6] [µM] | SMILES |
| --- | --- | --- | --- | --- | --- | --- |
| 0.29 | 2.88 | 11.7 | 0.96 | 24.21 | 0.55 | COc1cc(C[C@@H](O)CO)ccc1O[C@@H]1O[C@H](CO)[C@@H](O)[C@H](O)[C@H]1O |
| 1.55 | 16.26 | 9.08 | 22.77 | 20.48 | 2.55 | C=CCc1ccc(O)c(O)c1 [HYDROXYCHAVICOL] |
| 9.01 | 28.2 |  | 43.82 | 25 | 3.59 | COc1cc(C[C@@H](O)CO)ccc1O |
| 0.21 | 1.65 | 4.6 | 0.63 | 21.42 | 0.21 | COc1cc(O[C@@H]2O[C@H](CO)[C@@H](O)[C@H](O)[C@H]2O)ccc1O [TACHIOSIDE] |
| 0.32 | 1.71 | 7.02 | 0.65 | 21.8 | 0.17 | C=CCc1ccc(O[C@@H]2O[C@H](CO)[C@@H](O)[C@H](O)[C@H]2O)c(O[C@@H]2O[C@H](CO)[C@@H](O)[C@H](O)[C@H]2O)c1 |
